For assay [1], the system named is Panel NCI-60 (60 carcinoma cell lines). Briefly: In vitro cytotoxic potency against NCI-60 human tumor cell line was determined. In kind it is functional. The method in brief: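 Tested in the NCI primary in vitro human tumor cell screen. Potency was taken from the dose-response curves, which were also analysed for the differential cytotoxicity pattern typical of antimitotic standard agents.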

Assay [2] deals with T1, Tubulin (Bos taurus) (UniProt Q6B856+Q862L2+Q862F3). Briefly: In vitro inhibition of binding of [3H]colchicine to tubulin (10 uM) at compound concentration of 5 mM. In kind it is protein assay.
In assay [3] the target is T1, Tubulin (Bos taurus). Briefly: In vitro inhibition of binding of [3H]colchicine to tubulin (10 uM) at compound concentration of 50 mM. The format is protein assay.
For assay [4], the system named is Panel NCI-60 (60 carcinoma cell lines). Briefly: In vitro cytotoxic potency against NCI-60 human tumor cell line. In kind it is functional.
The next assay deals with Tubulin. Briefly: In vitro inhibitory activity against tubulin polymerization (10 uM). The format is protein-complex assay.

The record followed here is ChEMBL document CHEMBL1130998, “Structure-activity requirements for flavone cytotoxicity and binding to tubulin” (J Med Chem, 1998).

Each structure is given as a SMILES string.

What is called GI50 is the concentration at which growth is held to half of that of the control. A lower GI50 goes with more potent growth inhibition. By inhibition is commonly meant the relative decrease from the control value, in per cent. One may read the IC50 as the concentration at which inhibition is half-maximal. Higher therefore signals weaker potency.

As to `COc1c(OC)c(OC)c2c(=O)cc(-c3ccc(NC(C)=O)cc3)oc2c1OC`, in assay [1], the GI50 is greater than 100 µM.
With `COc1ccc(-c2oc3cc(O)cc(O)c3c(=O)c2OC)cc1O`, the inhibition at Tubulin (Bos taurus) [2] amounted to 43%; at Tubulin (Bos taurus) [3] it was 75%. In assay [4], this compound came in with a GI50 of 1700 nM. The compound further yielded an IC50 against Tubulin of 3000 nM.
For `COc1ccc(-c2oc3c(OC)c(OC)c(OC)c(O)c3c(=O)c2OC)cc1O`, in that order: 59%, 89%, 130 nM and 830 nM.
For `COc1ccc(-c2oc3cc(O)c(OC)c(O)c3c(=O)c2OC)cc1O` [CENTAUREIDIN], the values for the inhibition on Tubulin (Bos taurus) [2] and on Tubulin (Bos taurus) [3] were 35% and 76%, respectively. Besides, the GI50 in assay [4] worked out at 240 nM. The compound also displayed an IC50 against Tubulin of 2000 nM.
